# Assay results pooled from the literature.
# BRAF: Serine/threonine-protein kinase B-raf (BRAF, Homo sapiens, UniProt P15056)
# BRAF V600E: Serine/threonine-protein kinase B-raf (BRAF, Homo sapiens, UniProt P15056, V600E)
SMILES,target,assay,conditions,remaining binding [%]
Cc1cnn2ncc(-c3ccnc(N(C)C)n3)c2c1,BRAF,binding,1 µM,82
N#Cc1ccccc1CSc1nnc2c(n1)[nH]c1ccccc12,BRAF,"binding, competition with immobilised ligand",10 µM,94
CCC(=N\O)/C(C)=C/c1ccc(F)cc1,BRAF V600E,"cell-free assay, competition with immobilised ligand",1 µM,77
O=C(c1ccc(Nc2ncc(Cl)c(-c3ccc(Cl)s3)n2)cc1)N1CCC(N2CCCC2)CC1,BRAF,"binding, competition with immobilised ligand",1 µM,65
CN(C)c1nccc(-c2cnc3ncccn23)n1,BRAF,binding,1 µM,89
Cc1cc(-n2nc(Cc3cc(F)cc(C(F)(F)F)c3)nc2C)ccc1C(N)=O,BRAF,"cell-free assay, competition with immobilised ligand",1 µM,86
CN1CCN(c2ccc(Nc3nccc(-c4ccccc4)n3)cc2C(F)(F)F)CC1,BRAF V600E,binding,10 µM,31
O=C(c1ccc(Nc2ncc(Cl)c(-c3cc4ccccc4s3)n2)cc1)N1CCC(N2CCCC2)CC1,BRAF V600E,"binding, competition with immobilised ligand",1 µM,56
CN([C@@H]1CCc2c(CC(=O)O)c3cc(S(C)(=O)=O)ccc3n2C1)S(=O)(=O)c1ccc(F)cc1,BRAF,"cell-free assay, competition with immobilised ligand",1 µM,98
c1cnn2ncc(-c3ccnc(N4CCC45COC5)n3)c2c1,BRAF V600E,binding,1 µM,63
FC(F)(F)Oc1cccc(-c2cnc3ccc(-c4ccncc4)nn23)c1,BRAF,"cell-free assay, competition with immobilised ligand",5 µM,32
COc1ncc2cc3ccccc3nc2c1C#N,BRAF V600E,"cell-free assay, competition with immobilised ligand",5 µM,100
C[C@@H](c1ccc(-n2cnc3c(N)ncnc32)cc1)N1CCc2nn(C)c(Cc3ccccc3)c2C1=O,BRAF V600E,"binding, competition with immobilised ligand",0.1 µM,76
CN(CCCC(F)(F)F)c1nccc(-c2cnn3ncccc23)n1,BRAF V600E,binding,1 µM,100
COc1cnc(Nc2cccc(S(N)(=O)=O)c2)nc1N1CCN(c2ccccc2)C(=O)C1,BRAF,"binding, competition with immobilised ligand",1 µM,87
O=C(Nc1c[nH]nc1C(=O)NC1CCNCC1)c1cc(F)cc(F)c1,BRAF V600E,"binding, competition with immobilised ligand",1 µM,100
CNC(=O)[C@@H]1CC[C@@H](n2c(-c3ccc4cnccc4c3)nc3ccc(C(=O)NCc4cccc(C(N)=O)c4)cc32)C1,BRAF,"binding, competition with immobilised ligand",1 µM,100
c1cncc(-c2cccc(Nc3nccc(NC4CCCCC4)n3)c2)c1,BRAF,"binding, competition with immobilised ligand",10 µM,69
O=C(NCC1CCOCC1)c1n[nH]cc1NC(=O)c1c(F)cccc1F,BRAF,"binding, competition with immobilised ligand",1 µM,93
O=C(NCCCN1CCOCC1)c1ccc(Nc2ncc(Cl)c(-c3ccc(Cl)s3)n2)cc1,BRAF,"binding, competition with immobilised ligand",1 µM,100
COc1ccnn2ncc(-c3ccnc(N(C)C)n3)c12,BRAF,binding,1 µM,48
COc1ccc2cc(OCC3(C(=O)O)CN(C(=O)c4ccc(F)cc4)C3)ccc2c1,BRAF V600E,"cell-free assay, competition with immobilised ligand",1 µM,100
O=C(c1ccc(Nc2nccc(-c3cc4ccccc4s3)n2)cc1)N1CCC(N2CCCC2)CC1,BRAF,"binding, competition with immobilised ligand",1 µM,38
C[C@@H]1CN(c2ccc3ncc(-c4ccc5[nH]nc(C6CC6)c5c4)n3n2)C[C@H](C)O1,BRAF,"binding, competition with immobilised ligand",50 nM,91
NS(=O)(=O)c1cc(NC(=O)C2(c3ccccc3Cl)CC2)ccc1Oc1cccc(Cl)c1,BRAF,"cell-free assay, competition with immobilised ligand",1 µM,71
Nc1ncc2c(n1)-c1c([nH]c3ccc(C#CC4CC4)cc13)CCCC2,BRAF V600E,"binding, competition with immobilised ligand",1 µM,88
Cc1cc(NC(=O)c2cccc(S(F)(F)(F)(F)F)c2)cc(-n2ccn3nc(-c4cccnc4)cc23)c1,BRAF V600E,"cell-free assay, competition with immobilised ligand",1 µM,24.4
C=CC(=O)N1CCC(C(=O)NCC(=O)N2CCN(c3nc(-c4cnc(N)nc4C(F)F)nc(N4CCOCC4)n3)CC2)CC1,BRAF V600E,"binding, competition with immobilised ligand",1 µM,89
Cc1c(NC(=O)c2cc(C(N)=O)nc3cc(F)ccc23)c(C(F)(F)F)nn1Cc1ccc(C#N)cc1,BRAF V600E,"cell-free assay, competition with immobilised ligand",1 µM,90
C[C@@H]1CCN(c2nccc(-c3cnn4ncccc34)n2)C1,BRAF,binding,1 µM,75
Cc1nc(Cc2cccc(C(F)(F)F)c2)sc1-c1ccc(C(N)=O)nc1,BRAF,"cell-free assay, competition with immobilised ligand",1 µM,73
CN(C)c1nccc(-c2cnn3ncccc23)n1,BRAF V600E,binding,1 µM,69
O=C(NCCCN1CCOCC1)c1ccc(Nc2nccc(-c3cc4ccccc4s3)n2)cc1,BRAF V600E,"binding, competition with immobilised ligand",1 µM,67
N[C@H]1CCN(c2nccc(-c3cnn4ncccc34)n2)C1,BRAF V600E,binding,1 µM,92
Cc1cnc(Nc2ccc(C(=O)N3CCC(N4CCCC4)CC3)cc2)nc1-c1cc2ccccc2s1,BRAF V600E,"binding, competition with immobilised ligand",1 µM,32
CCN1CCN(Cc2ccc(C(=O)Nc3ccc(C)c(Oc4ccc5c(c4)CC(=O)N5)c3)cc2C(F)(F)F)CC1,BRAF,"binding, competition with immobilised ligand",1 µM,64
